These results are taken from paper PMC10228392 (mAbs, 2023).

In one data set the test system is α-caff VHH. Further details: species or system llama. The note with it: binding to anti-caffeine VHH. A digest of the protocol: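 Anti-caffeine VHH was dialysed overnight against PBS pH 7.4. Test compound at 50 µM in the syringe was titrated into 10 µM VHH in the cell at 25°C, as 27 injections of 10 µL.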
The subject of another data set is VHH:VHH dimer. The data set can be described thus: Analytical ultracentrifugation, sedimentation equilibrium. In kind it is binding. The note with it: with vs without stoichiometric caffeine. A digest of the protocol: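 Sedimentation equilibrium on tag-free, E. coli-expressed anti-caffeine VHH (WT, and F47R with caffeine) at 3, 10 and 30 µM, alone or with stoichiometric caffeine (1.5, 5, 15 µM), at 20°C. Cells were spun 24 h at 27,000, 32,000 and 44,000 rpm and scanned at 294, 260 and 236 nm. All speeds and concentrations were analysed globally: a single-exponential fit gave weight-averaged MW, then a monomer-dimer fit gave assembly constants.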

A short description of data set [1]: Guanidinium hydrochloride chemical unfolding by circular dichroism. It is filed as physicochemical. To be noted: 25°C. On the technique in general: CD spectra are sensitive to the conformation of chiral molecules.
Data set [2] addresses anti-caffeine VHH produced through grafting CDR regions (Caffgraft). The data set can be described thus: AUC.
Data set [3] has the same target. Kind of data set: AUC. This is another data set of the same source.
The target is the same in data set [4]. The data set can be described thus: ITC.
Data set [5] can be described thus: Isothermal titration calorimetry. A digest of the protocol:
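Single arginine interface variants were made by site-directed mutagenesis and expressed in E. coli, and the tag was removed. For low-affinity binding (Turnbull method), 1 mM caffeine was titrated into 100 µM VHH variant, with stoichiometry fixed at n = 0.5 in the fit. Protein concentration came from ε280 30,035 M−1 cm−1 (F47R, V104R) or 28,545 M−1 cm−1 (Y106R).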
On the technique in general: Isothermal titration calorimetry measures the heat released or taken up as one component is titrated into another.

In the case of `Cn1c(=O)c2c(ncn2CC(=O)O)n(C)c1=O` [theophylline-7-acetic acid], the “ΔΔG° penalty (loss in affinity) relative to caffeine” value in the data set with α-caff VHH is about 1.5 kcal/mol.

B1: anti-caffeine VHH produced through grafting CDR regions (Caffgraft) (VHH)
VHH: QVQLVESGGGLVQAGGSLRLSCTASGRTGTIYSMAWFRQAPGKEREFLATVGWSSGITYYMDSVKGRFTISRDKGKNTVYLQMDSLKPEDTAVYYCTATRAYSVGYDYWGQGTQVTVSS
In general, Kd refers to the constant that tells how readily two partners part at equilibrium. Usually stoichiometry N stands for the number of molecules, sites or subunits per partner or assembly. On to B1, for which the “fold higher observed dimerization affinity on caffeine binding” value with VHH:VHH dimer is listed as about 28 fold. The “loss of stability (ΔGu) relative to anti-RNase A VHH” value in data set [1] is on record as “approximately 1.5 kcal/mol”. The m-value in data set [1] (guanidinium hydrochloride) came out at 2.62 ± 0.06 kcal mol^−1M^−1. In addition, the ΔGu in data set [1] (guanidinium hydrochloride, PBS pH 7.4, 10 μM VHH) turned out to be 7.6 ± 0.2 kcal/mol. In addition, the results for the Kd in data set [2], in data set [3] and in data set [4] were 23.5 µM, 0.848 µM and 13.1 µM, respectively. This molecule also showed a stoichiometry N in data set [2] of 2.

B2: α-caff VHH-F47R: anti-caffeine VHH dimer interface variant with arginine at F47 (Kabat numbering) (antibody, V domains shown)
VH: QVQLVESGGGLVQAGGSLRLSCTASGRTGTIYSMAWFRQAPGKERERLATVGWSSGITYYMDSVKGRFTISRDKGKNTVYLQMDSLKPEDTAVYYCTATRAYSVGYDYWGQGTQVTVSS
Consider B2, for which the “ΔΔG° (weaker caffeine binding affinity than anti-caffeine VHH)” value in data set [5] is over 5 kcal/mol.
